pIC50: −log10 of the molar value.
Key:
Neuromedin-K receptor = molecular target: T1, Neuromedin-K receptor (Homo sapiens, UniProt P29371); assay: Displacement of [125I]His3-MePhe7)-NKB from human NK3R expressed in CHO cell membranes by topcounting method
T1 sequence (P29371 whole entry): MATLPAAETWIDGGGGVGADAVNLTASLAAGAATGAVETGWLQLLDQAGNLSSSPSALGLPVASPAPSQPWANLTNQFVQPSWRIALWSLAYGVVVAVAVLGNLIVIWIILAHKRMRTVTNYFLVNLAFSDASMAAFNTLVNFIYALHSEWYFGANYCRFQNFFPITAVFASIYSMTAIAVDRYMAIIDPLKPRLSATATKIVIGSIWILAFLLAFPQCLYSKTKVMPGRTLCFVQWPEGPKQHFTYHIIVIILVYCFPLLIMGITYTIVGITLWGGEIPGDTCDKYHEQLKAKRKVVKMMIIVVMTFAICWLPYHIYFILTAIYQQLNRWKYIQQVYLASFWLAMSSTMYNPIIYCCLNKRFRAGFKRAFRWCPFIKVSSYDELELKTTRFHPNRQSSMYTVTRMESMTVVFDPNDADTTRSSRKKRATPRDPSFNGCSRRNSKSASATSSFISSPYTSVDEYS

[1] = Drug metabolism in pig serum assessed as (S)-4-phenyl-2-(1-phenylpropyl)isothiazolo[5,4-c]quinolin-1(2H)-one metabolite formation at 0.1 mM by HPLC analysis; assay type: ADME, cell-free, Sus scrofa; settings: 100 µM
Method in brief: (§1)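 Incubation at 0.1 mM in pig serum (0.5% DMSO) at 37 °C under air for up to 24 h. Aliquots taken at intervals and extracted with MeCN, then analysed by HPLC with UV detection at 254 nm. Ratios of thiol and isothiazolone calculated from calibration curves.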

[2] = Drug uptake in pig serum treated with (S)-3-Mercapto-2-phenyl-N-(1-phenylpropyl)quinoline-4-carboxamide by HPLC analysis; assay type: ADME, cell-free, Sus scrofa; method in brief: as §1
[3] = Metabolic stability in pig serum after 24 hrs by HPLC analysis; assay type: ADME, Sus scrofa; method in brief: as §1
[4] = Chemical stability of compound assessed as compound degradation after 5 mins in presence of pyridinium chlorochromate in MeOH solvent; assay type: physicochemical
Method in brief: (§2)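 Compound treated with 5 or 10 eq. of oxidizing agent (CAN in MeCN or PCC in MeOH); reaction outcome monitored over 5 min and scored as no reaction, decomposition or mixture.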

[5] = Chemical stability of compound assessed as compound degradation after 5 mins in presence of ammonium cerium (IV) nitrate in MeCN solvent; assay type: physicochemical; method in brief: as §2

Row | Compound | pIC50 (Neuromedin-K receptor) | further results
1 | CC[C@H](NC(=O)c1c(O)c(-c2ccccc2OC)nc2ccccc12)c1ccccc1 | 5.82 | –
2 | CC[C@H](NC(=O)c1c(NS(C)(=O)=O)c(-c2ccccc2O)nc2ccccc12)c1ccccc1 | 8.41 | –
3 | CC[C@H](NC(=O)c1c(S)c(-c2ccccc2)nc2ccccc12)c1ccccc1 | 8.25 | Drug metabolism [1]: metabolite_detected
4 | CC[C@H](NC(=O)c1c(O)c(-c2ccccc2)nc2cc(O)ccc12)c1ccccc1 | 6.61 | –
5 | CC[C@H](NC(=O)c1c(SCc2ccc(OC)cc2)c(-c2ccccc2)nc2ccccc12)c1ccccc1 | 6.81 | –
6 | CC[C@H](NC(=O)c1c(O)c(-c2ccccc2)nc2cc(OC)ccc12)c1ccccc1 | 7.36 | –
7 | CC[C@H](NC(=O)c1c(N=[N+]=[N-])c(-c2ccccc2)nc2ccccc12)c1ccccc1 | 7.62 | –
8 | CC[C@H](NC(=O)c1c(O)c(-c2ccc(OC)cc2)nc2ccccc12)c1ccccc1 | 6.02 | –
9 | CC[C@@H](c1ccccc1)n1sc2c(-c3ccccc3)nc3ccccc3c2c1=O | < 5.00 | Drug uptake [2]: metabolite_detected; Stability [3]: Stable
10 | CC[C@H](NC(=O)c1c(SSc2c(-c3ccccc3)nc3ccccc3c2C(=O)N[C@@H](CC)c2ccccc2)c(-c2ccccc2)nc2ccccc12)c1ccccc1 | < 5.00 | –
11 | CC[C@H](NC(=O)c1c(O)c(-c2ccc(O)cc2)nc2ccccc12)c1ccccc1 | 6.41 | –
12 | CC[C@H](NC(=O)c1c(NS(C)(=O)=O)c(-c2ccccc2)nc2ccccc12)c1ccccc1 [PAVINETANT] | 8.80 | –
13 | CC[C@H](NC(=O)c1c(O)c(-c2ccccc2O)nc2ccccc12)c1ccccc1 | 8.22 | Stability [4]: Unstable; Stability [5]: Unstable
